Source: ChEMBL document CHEMBL1137737, “Synthesis, antimicrobial and cytotoxic activities of 1,3,4-oxadiazoles, 1,3,4-thiadiazoles and 1,2,4-triazoles” (Eur J Med Chem, 2009)
Values after ≈ are worked out from the molar mass of the structure shown.

Key:
Assay type in all cases: functional
Staphylococcus aureus [1] = experiment: Antibacterial activity against Staphylococcus aureus NCIM 5021 after 24 hrs by microdilution susceptibility method; settings: NCIM 5021, 24 h
Summary of the method: (§1)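 This is a microdilution susceptibility test. Organism suspensions are inoculated into wells holding the dilution series, then incubated at 36 °C for 24 h (bacteria) or 48 h (fungi). MIC is the lowest concentration giving no turbidity, i.e. complete inhibition of visible growth.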

Fusarium solani [2] = experiment: Antifungal activity against Fusarium solani NCIM 1330 after 48 hrs by microdilution susceptibility method; settings: NCIM 1330, 48 h; summary of the method: as §1
Proteus vulgaris [3] = experiment: Antibacterial activity against Proteus vulgaris NCIM 2027 at 200 ug/disk after 24 hrs by agar disc-diffusion method; settings: NCIM 2027, 24 h, read-out: DIZ
Summary of the method: (§2)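 Sterile 6 mm filter-paper discs are soaked in compound solution in DMSO and placed on nutrient agar plates already inoculated with each organism. Plates are incubated at 37 °C. The diameter of the growth-inhibition zone is read after 24 h for bacteria and after 48 h for fungi.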

Klebsiella pneumoniae [4] = experiment: Antibacterial activity against Klebsiella pneumoniae NCIM 2957 at 200 ug/disk after 24 hrs by agar disc-diffusion method; settings: NCIM 2957, 24 h, read-out: DIZ; summary of the method: as §2
Fusarium solani [5] = experiment: Antifungal activity against Fusarium solani NCIM 1330 at 200 ug/disk after 48 hrs by agar disc-diffusion method; settings: NCIM 1330, 48 h, read-out: DIZ; summary of the method: as §2
Staphylococcus aureus [6] = experiment: Antibacterial activity against Staphylococcus aureus NCIM 5021 at 200 ug/disk after 24 hrs by agar disc-diffusion method; settings: NCIM 5021, 24 h, read-out: DIZ; summary of the method: as §2
Aspergillus niger [7] = experiment: Antifungal activity against Aspergillus niger NCIM 596 at 100 ug/disk after 48 hrs by agar disc-diffusion method; settings: NCIM 596, 48 h, read-out: DIZ; summary of the method: as §2
Aspergillus niger [8] = experiment: Antifungal activity against Aspergillus niger NCIM 596 at 200 ug/disk after 48 hrs by agar disc-diffusion method; settings: NCIM 596, 48 h, read-out: DIZ; summary of the method: as §2
Bacillus subtilis [9] = experiment: Antibacterial activity against Bacillus subtilis NCIM 2063 at 200 ug/disk after 24 hrs by agar disc-diffusion method; settings: NCIM 2063, 24 h, read-out: DIZ; summary of the method: as §2
Curvularia lunata [10] = experiment: Antifungal activity against Curvularia lunata NCIM 716 at 200 ug/disk after 48 hrs by agar disc-diffusion method; settings: NCIM 716, 48 h, read-out: DIZ; summary of the method: as §2
Bacillus subtilis [11] = experiment: Antibacterial activity against Bacillus subtilis NCIM 2063 after 24 hrs by microdilution susceptibility method; settings: NCIM 2063, 24 h; summary of the method: as §1
Curvularia lunata [12] = experiment: Antifungal activity against Curvularia lunata NCIM 716 after 48 hrs by microdilution susceptibility method; settings: NCIM 716, 48 h; summary of the method: as §1
Aspergillus niger [13] = experiment: Antifungal activity against Aspergillus niger NCIM 596 after 48 hrs by microdilution susceptibility method; settings: NCIM 596, 48 h; summary of the method: as §1
Curvularia lunata [14] = experiment: Antifungal activity against Curvularia lunata NCIM 716 at 100 ug/disk after 48 hrs by agar disc-diffusion method; settings: NCIM 716, 48 h, read-out: DIZ; summary of the method: as §2
Proteus vulgaris [15] = experiment: Antibacterial activity against Proteus vulgaris NCIM 2027 at 100 ug/disk after 24 hrs by agar disc-diffusion method; settings: NCIM 2027, 24 h, read-out: DIZ; summary of the method: as §2
Klebsiella pneumoniae [16] = experiment: Antibacterial activity against Klebsiella pneumoniae NCIM 2957 at 100 ug/disk after 24 hrs by agar disc-diffusion method; settings: NCIM 2957, 24 h, read-out: DIZ; summary of the method: as §2
Bacillus subtilis [17] = experiment: Antibacterial activity against Bacillus subtilis NCIM 2063 at 100 ug/disk after 24 hrs by agar disc-diffusion method; settings: NCIM 2063, 24 h, read-out: DIZ; summary of the method: as §2
Fusarium solani [18] = experiment: Antifungal activity against Fusarium solani NCIM 1330 at 100 ug/disk after 48 hrs by agar disc-diffusion method; settings: NCIM 1330, 48 h, read-out: DIZ; summary of the method: as §2
Staphylococcus aureus [19] = experiment: Antibacterial activity against Staphylococcus aureus NCIM 5021 at 100 ug/disk after 24 hrs by agar disc-diffusion method; settings: NCIM 5021, 24 h, read-out: DIZ; summary of the method: as §2
Proteus vulgaris [20] = experiment: Antibacterial activity against Proteus vulgaris NCIM 2027 after 24 hrs by microdilution susceptibility method; settings: NCIM 2027, 24 h; summary of the method: as §1
Klebsiella pneumoniae [21] = experiment: Antibacterial activity against Klebsiella pneumoniae NCIM 2957 after 24 hrs by microdilution susceptibility method; settings: NCIM 2957, 24 h; summary of the method: as §1

| Compound | MIC (Staphylococcus aureus [1]) | MIC (Fusarium solani [2]) | zone of inhibition at 200 µg/disc (Proteus vulgaris [3]) | zone of inhibition at 200 µg/disc (Klebsiella pneumoniae [4]) | zone of inhibition at 200 µg/disc (Fusarium solani [5]) | zone of inhibition at 200 µg/disc (Staphylococcus aureus [6]) | zone of inhibition at 100 µg/disc (Aspergillus niger [7]) | zone of inhibition at 200 µg/disc (Aspergillus niger [8]) | zone of inhibition at 200 µg/disc (Bacillus subtilis [9]) | zone of inhibition at 200 µg/disc (Curvularia lunata [10]) | MIC (Bacillus subtilis [11]) | MIC (Curvularia lunata [12]) | MIC (Aspergillus niger [13]) | zone of inhibition at 100 µg/disc (Curvularia lunata [14]) | zone of inhibition at 100 µg/disc (Proteus vulgaris [15]) | zone of inhibition at 100 µg/disc (Klebsiella pneumoniae [16]) | zone of inhibition at 100 µg/disc (Bacillus subtilis [17]) | zone of inhibition at 100 µg/disc (Fusarium solani [18]) | zone of inhibition at 100 µg/disc (Staphylococcus aureus [19]) | MIC (Proteus vulgaris [20]) | further results |
| --- | --- | --- | --- | --- | --- | --- | --- | --- | --- | --- | --- | --- | --- | --- | --- | --- | --- | --- | --- | --- | --- |
| O=S(=O)(Cc1nnc(-c2ccccc2)s1)c1ccc(Cl)cc1 | 400 µg/mL (≈ 1140 µM) | 400 µg/mL (≈ 1140 µM) | 19 mm | 17 mm | 21 mm | 23 mm | 16 mm | 19 mm | 23 mm | 21 mm | 400 µg/mL (≈ 1140 µM) | 400 µg/mL (≈ 1140 µM) | 400 µg/mL (≈ 1140 µM) | 19 mm | 16 mm | 15 mm | 18 mm | 18 mm | 20 mm | – | – |
| Nn1c(CS(=O)(=O)Cc2ccccc2)nnc1-c1ccccc1 | 400 µg/mL (≈ 1220 µM) | 200 µg/mL (≈ 609 µM) | 22 mm | 22 mm | 21 mm | 24 mm | 17 mm | 21 mm | 26 mm | 24 mm | 400 µg/mL (≈ 1220 µM) | 200 µg/mL (≈ 609 µM) | 400 µg/mL (≈ 1220 µM) | 22 mm | 17 mm | 18 mm | 23 mm | 19 mm | 22 mm | 200 µg/mL (≈ 609 µM) | MIC (Klebsiella pneumoniae [21]): 200 µg/mL (≈ 609 µM) |
| O=S(=O)(Cc1ccccc1)Cc1nnc(-c2ccccc2)s1 | 200 µg/mL (≈ 605 µM) | 200 µg/mL (≈ 605 µM) | 24 mm | 22 mm | 20 mm | 29 mm | 16 mm | 19 mm | 25 mm | 23 mm | 200 µg/mL (≈ 605 µM) | 200 µg/mL (≈ 605 µM) | 200 µg/mL (≈ 605 µM) | 21 mm | 16 mm | 17 mm | 22 mm | 18 mm | 24 mm | 400 µg/mL (≈ 1210 µM) | MIC (Klebsiella pneumoniae [21]): 200 µg/mL (≈ 605 µM) |
| O=S(=O)(Cc1nnc(-c2ccccc2)s1)c1ccccc1 | 400 µg/mL (≈ 1260 µM) | 400 µg/mL (≈ 1260 µM) | 20 mm | 18 mm | 22 mm | 21 mm | 15 mm | 17 mm | 17 mm | 19 mm | 400 µg/mL (≈ 1260 µM) | 400 µg/mL (≈ 1260 µM) | – | 16 mm | 18 mm | 16 mm | 15 mm | 18 mm | 19 mm | – | – |
| O=C(N[C@H](CO)[C@H](O)c1ccc([N+](=O)[O-])cc1)C(Cl)Cl [CHLORAMPHENICOL] | 6.25 µg/mL (≈ 19.3 µM) | – | 45 mm | 42 mm | – | 41 mm | – | – | 44 mm | – | 6.25 µg/mL (≈ 19.3 µM) | – | – | – | 42 mm | 37 mm | 38 mm | – | 35 mm | 12.5 µg/mL (≈ 38.7 µM) | MIC (Klebsiella pneumoniae [21]): 6.25 µg/mL (≈ 19.3 µM) |
| Nn1c(CS(=O)(=O)c2ccc(Cl)cc2)nnc1-c1ccccc1 | 400 µg/mL (≈ 1150 µM) | 200 µg/mL (≈ 573 µM) | 21 mm | 19 mm | 24 mm | 23 mm | 19 mm | 22 mm | 20 mm | 25 mm | 400 µg/mL (≈ 1150 µM) | 200 µg/mL (≈ 573 µM) | 200 µg/mL (≈ 573 µM) | 22 mm | 18 mm | 17 mm | 17 mm | 21 mm | 19 mm | 400 µg/mL (≈ 1150 µM) | – |
| CC(=O)N1CCN(c2ccc(OCC3COC(Cn4ccnc4)(c4ccc(Cl)cc4Cl)O3)cc2)CC1 (configuration not stated) [KETOCONAZOLE] | – | 12.5 µg/mL (≈ 23.5 µM) | – | – | 42 mm | – | 36 mm | 39 mm | – | 44 mm | – | 6.25 µg/mL (≈ 11.8 µM) | 6.25 µg/mL (≈ 11.8 µM) | 41 mm | – | – | – | 38 mm | – | – | – |
| Nn1c(CS(=O)(=O)c2ccccc2)nnc1-c1ccccc1 | 400 µg/mL (≈ 1270 µM) | 400 µg/mL (≈ 1270 µM) | 18 mm | 18 mm | 25 mm | 18 mm | 19 mm | 22 mm | 17 mm | 24 mm | 400 µg/mL (≈ 1270 µM) | 400 µg/mL (≈ 1270 µM) | – | 20 mm | 16 mm | 15 mm | 14 mm | 22 mm | 16 mm | – | – |
| O=S(=O)(Cc1nnc(-c2ccccc2Cl)s1)c1ccccc1 | 400 µg/mL (≈ 1140 µM) | 400 µg/mL (≈ 1140 µM) | 19 mm | 21 mm | 22 mm | 23 mm | 15 mm | 18 mm | 18 mm | 21 mm | 400 µg/mL (≈ 1140 µM) | 400 µg/mL (≈ 1140 µM) | 400 µg/mL (≈ 1140 µM) | 18 mm | 16 mm | 17 mm | 15 mm | 19 mm | 20 mm | – | – |
